From ChEMBL document CHEMBL3244005, “Troponoids. 3. Synthesis and antiallergy activity of N-troponyloxamic acid esters” (J Med Chem, 1979)
Values belong to the molecule of their own block, whether it stands above or below them.

Experiments:
[1] = tested on: Rattus norvegicus; test: Antiallergic activity in Sprague-Dawley CD rat assessed as inhibition of passive anaphylaxis-induced hind paw edema at 30 mg/kg, ip relative to control; assay type: functional; settings: route intraperitoneal; for inhibition in vivo at 30 mg/kg: Rattus norvegicus, Sprague-Dawley CD, ip
Procedure, shortened: (§1)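 Passive anaphylaxis (reaginic antibody) induced in rat hind paw: serum with reaginic antibody injected into left hind paw; antigen given intravenously 24 h later. Paw volume measured by mercury displacement; activity read as inhibition of paw edema versus controls. Test compounds given ip or po. Inhibition of 35% or more considered significant by Student's t test (p < 0.05).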

[2] = tested on: Rattus norvegicus; test: Antiallergic activity in Sprague-Dawley CD rat assessed as inhibition of passive anaphylaxis-induced hind paw edema at 100 mg/kg, po relative to control; assay type: functional; settings: for inhibition in vivo at 100 mg/kg: Rattus norvegicus, Sprague-Dawley CD, po; procedure, shortened: as §1
[3] = tested on: Rattus norvegicus; test: Antiallergic activity in Sprague-Dawley CD rat assessed as inhibition of passive anaphylaxis-induced hind paw edema at 30 mg/kg, po relative to control; assay type: functional; settings: for inhibition in vivo at 30 mg/kg: Rattus norvegicus, Sprague-Dawley CD, po; procedure, shortened: as §1
[4] = tested on: Rattus norvegicus; test: Antiallergic activity in Sprague-Dawley CD rat passive anaphylaxis model assessed as hind paw edema volume at 30 mg/kg, po relative to control; assay type: functional; procedure, shortened: as §1
[5] = tested on: Rattus norvegicus; test: Antiallergic activity in Sprague-Dawley CD rat passive anaphylaxis model assessed as hind paw edema volume at 10 mg/kg, po relative to control; assay type: functional; procedure, shortened: as §1
[6] = tested on: Rattus norvegicus; test: Antiallergic activity in Sprague-Dawley CD rat passive anaphylaxis model assessed as hind paw edema volume at 3 mg/kg, po relative to control; assay type: functional; procedure, shortened: as §1
[7] = tested on: Rattus norvegicus; test: Antiallergic activity in Sprague-Dawley CD rat assessed as inhibition of passive anaphylaxis-induced hind paw edema at 10 mg/kg, po relative to control; assay type: functional; procedure, shortened: as §1
[8] = tested on: Rattus norvegicus; test: Antiallergic activity in Sprague-Dawley CD rat assessed as inhibition of passive anaphylaxis-induced hind paw edema at 3 mg/kg, po relative to control; assay type: functional; procedure, shortened: as §1
[9] = tested on: Rattus norvegicus; test: Antiallergic activity in Sprague-Dawley CD rat assessed as inhibition of passive anaphylaxis-induced hind paw edema at 10 mg/kg, ip relative to control; assay type: functional; settings: route intraperitoneal; for inhibition in vivo at 10 mg/kg: Rattus norvegicus, Sprague-Dawley CD, ip; procedure, shortened: as §1
[10] = tested on: Rattus norvegicus; test: Antiallergic activity in Sprague-Dawley CD rat passive anaphylaxis model assessed as hind paw edema volume at 10 mg/kg, ip relative to control; assay type: functional; settings: route intraperitoneal; procedure, shortened: as §1
[11] = tested on: Rattus norvegicus; test: Antiallergic activity in Sprague-Dawley CD rat passive anaphylaxis model assessed as hind paw edema volume at 5 mg/kg, ip relative to control; assay type: functional; settings: route intraperitoneal; procedure, shortened: as §1
[12] = tested on: Rattus norvegicus; test: Antiallergic activity in Sprague-Dawley CD rat passive anaphylaxis model assessed as hind paw edema volume at 2 mg/kg, ip relative to control; assay type: functional; settings: route intraperitoneal; procedure, shortened: as §1
[13] = tested on: Rattus norvegicus; test: Antiallergic activity in Sprague-Dawley CD rat assessed as inhibition of passive anaphylaxis-induced hind paw edema at 5 mg/kg, ip relative to control; assay type: functional; settings: route intraperitoneal; procedure, shortened: as §1
[14] = tested on: Rattus norvegicus; test: Antiallergic activity in Sprague-Dawley CD rat assessed as inhibition of passive anaphylaxis-induced hind paw edema at 2 mg/kg, ip relative to control; assay type: functional; settings: route intraperitoneal; procedure, shortened: as §1
[15] = Inhibition of beef heart PDE assessed as cyclic AMP level; parameters: species or system Bos taurus
Procedure, shortened: (§2)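 PDE from beef heart or guinea pig lung assayed by earlier-described methods; protein measured by Lowry method. IC50 taken from a plot of percent inhibition vs log inhibitor concentration, as the concentration giving 50% reduction in reaction velocity relative to uninhibited controls.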

[16] = Inhibition of guinea pig lung PDE assessed as cyclic AMP level; parameters: species or system Cavia porcellus; procedure, shortened: as §2
[17] = tested on: Rattus norvegicus; test: Antiallergic activity in Sprague-Dawley CD rat passive anaphylaxis model assessed as hind paw edema volume at 3 mg/kg, ip relative to control; assay type: functional; settings: route intraperitoneal; procedure, shortened: as §1
[18] = tested on: Rattus norvegicus; test: Antiallergic activity in Sprague-Dawley CD rat passive anaphylaxis model assessed as hind paw edema volume at 1 mg/kg, ip relative to control; assay type: functional; settings: route intraperitoneal; procedure, shortened: as §1
[19] = tested on: Rattus norvegicus; test: Antiallergic activity in Sprague-Dawley CD rat assessed as inhibition of passive anaphylaxis-induced hind paw edema at 3 mg/kg, ip relative to control; assay type: functional; settings: Rattus norvegicus, Sprague-Dawley CD, ip, route intraperitoneal; procedure, shortened: as §1
[20] = tested on: Rattus norvegicus; test: Antiallergic activity in Sprague-Dawley CD rat assessed as inhibition of passive anaphylaxis-induced hind paw edema at 1 mg/kg, ip relative to control; assay type: functional; settings: route intraperitoneal; procedure, shortened: as §1
[21] = tested on: Serum; test: Drug metabolism in serum of Sprague-Dawley CD rat passive anaphylaxis model at 0.23 mmol/kg, iv; assay type: ADME, cell-free
Procedure, shortened: (§3)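 Rats given an iv bolus of 0.23 mmol/kg. Serum separated by centrifugation and stored frozen. Drug-derived material in serum quantified over time by UV measurement of 2-aminotropone. For 14C-labelled ester (label in ethyl group or oxalyl carbonyls), radioactivity counted in 0.2 mL serum after tissue-solubiliser digestion and scintillation fluid addition.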

[22] = tested on: Serum; test: Drug metabolism in serum of Sprague-Dawley CD rat passive anaphylaxis model assessed as 2-[(Carboxycarbonyl)amino]-2,4,6-cycloheptatrien-l-one level at 0.23 mmol/kg, iv; assay type: ADME, cell-free; procedure, shortened: as §3
[23] = tested on: Serum; test: Drug metabolism in serum of Sprague-Dawley CD rat passive anaphylaxis model assessed as 2-aminotropone level at 0.23 mmol/kg, iv; assay type: ADME, cell-free; procedure, shortened: as §3
[24] = tested on: Blood; test: Drug metabolism in blood of Sprague-Dawley CD rat passive anaphylaxis model at 0.23 mmol/kg, iv; assay type: ADME, tissue-based; procedure, shortened: as §3
[25] = tested on: Rattus norvegicus; test: Drug metabolism in po dosed Sprague-Dawley CD rat passive anaphylaxis model assessed as 2-aminotropone level; assay type: ADME, organism-based; settings: in vivo
[26] = species: Cavia porcellus; test: Stimulation of guinea pig lung adenylate cyclase activity at 1 x 10^-4 M after 15 mins relative to control
[27] = species: Cavia porcellus; test: Stimulation of guinea pig lung adenylate cyclase activity at 1 x 10^-5 M after 15 mins relative to control
[28] = species: Cavia porcellus; test: Stimulation of guinea pig lung adenylate cyclase activity at 1 x 10^-3 M after 15 mins relative to control
Procedure, shortened: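 Guinea pig lung adenyl cyclase preparation, chosen because it carries negligible cyclic nucleotide phosphodiesterase activity. Enzyme activity was read as cyclic AMP formation in the presence of test agent and compared with untreated control.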

[29] = Rattus norvegicus, Sprague-Dawley CD, po

Compound: CCOC(=O)C(=O)Nc1ccccc(N(C)S(=O)(=O)c2ccc(C)cc2)c1=O
inhibition in vivo at 30 mg/kg [1]: 32%
inhibition in vivo at 100 mg/kg [2]: 0%
inhibition in vivo at 30 mg/kg [3]: 3%

Compound: NC(CO)(CO)CO.O=C(O)C(=O)Nc1cccccc1=O
inhibition (INH) [2]: 73%
inhibition (INH) [3]: 32%
Activity [4]: 0.64 mL
Activity [5]: 0.88 mL
Activity [6]: 0.83 mL
inhibition (INH) [7]: 7%
inhibition (INH) [8]: 13%

Compound: CCOC(=O)C(=O)Nc1ccccc(C)c1=O
inhibition in vivo at 30 mg/kg [1]: 60%
inhibition in vivo at 10 mg/kg [9]: 40%
inhibition in vivo at 100 mg/kg [2]: 34%
inhibition in vivo at 30 mg/kg [3]: 6%

IC50 [15]: 5100 µM
IC50 [16]: 5000 µM
Compound: O=C([O-])C(=O)Nc1cccccc1=O.[K+]
inhibition (INH) [1]: 75%
inhibition (INH) [9]: 70%
inhibition (INH) [2]: 68%
inhibition (INH) [3]: 53%
Activity [10]: 0.36 mL
Activity [11]: 0.69 mL
Activity [12]: 0.69 mL
Activity [4]: 0.44 mL
Activity [5]: 0.66 mL
Activity [6]: 0.61 mL
inhibition in vivo at 5 mg/kg [13]: 46%
inhibition in vivo at 2 mg/kg [14]: 46%
inhibition (INH) [7]: 31%
inhibition (INH) [8]: 35%

Compound: O=C(Nc1cccccc1=O)C(=O)Oc1ccccc1
inhibition in vivo at 30 mg/kg [1]: 73%
inhibition in vivo at 10 mg/kg [9]: 68%
inhibition in vivo at 100 mg/kg [2]: 71%
inhibition in vivo at 30 mg/kg [3]: 31%

Compound: NNC(=O)C(=O)Nc1cccccc1=O
inhibition in vivo at 30 mg/kg [1]: 78%
inhibition in vivo at 10 mg/kg [9]: 64%
inhibition in vivo at 100 mg/kg [2]: 78%
inhibition in vivo at 30 mg/kg [3]: 41%

Compound: CCOC(=O)C(=O)Nc1ccccc(O)c1=O
inhibition in vivo at 30 mg/kg [1]: 61%
inhibition in vivo at 10 mg/kg [9]: 5%
inhibition in vivo at 100 mg/kg [2]: 0%

Compound: CCOC(=O)C(=O)Nc1c(C)ccccc1=O
inhibition in vivo at 30 mg/kg [1]: 47%
inhibition in vivo at 100 mg/kg [2]: 37%
inhibition in vivo at 30 mg/kg [3]: 4%

Compound: O=C(O)c1cc(=O)c2c(OCC(O)COc3cccc4oc(C(=O)O)cc(=O)c34)cccc2o1 [CROMOLYN SODIUM]
inhibition in vivo at 30 mg/kg [1]: 77%
inhibition in vivo at 10 mg/kg [9]: 62%

Compound: COC(=O)C(=O)Nc1ccc(OC)c(=O)cc1
inhibition in vivo at 30 mg/kg [1]: 36%

Compound: Cn1c(=O)c2nc[nH]c2n(C)c1=O [THEOPHYLLINE]
IC50 [15]: 515 µM
IC50 [16]: 1480 µM

Drug metabolism [21]: metabolite_detected
Drug metabolism [22]: metabolite_detected
Drug metabolism [23]: metabolite_notdetected
Drug metabolism [24]: metabolite_detected
Drug metabolism [25]: metabolite_detected
IC50 [15]: 1520 µM
IC50 [16]: 1940 µM
Activity [26]: 7%
Activity [27]: 0%
Compound: CCOC(=O)C(=O)Nc1cccccc1=O
inhibition in vivo at 30 mg/kg [1]: 84%
inhibition in vivo at 10 mg/kg [9]: 80%
inhibition in vivo at 100 mg/kg [2]: 91%
inhibition in vivo at 30 mg/kg [3]: 79%
Activity [10]: 0.22 mL
Activity [17]: 0.41 mL
Activity [18]: 0.95 mL
Activity [4]: 0.17 mL
Activity [5]: 0.24 mL
Activity [6]: 0.47 mL
inhibition in vivo at 3 mg/kg [19]: 62%
inhibition in vivo at 1 mg/kg [20]: 16%
inhibition in vivo at 10 mg/kg [7, 29]: 75%
inhibition in vivo at 3 mg/kg [8, 29]: 50%

Drug metabolism [21]: metabolite_detected
Compound: Nc1cccccc1=O

Compound: O=C(O)COC(=O)C(=O)Nc1cccccc1=O
inhibition in vivo at 30 mg/kg [1]: 93%
inhibition in vivo at 10 mg/kg [9]: 66%
inhibition in vivo at 100 mg/kg [2]: 50%
inhibition in vivo at 30 mg/kg [3]: 45%

Compound: CCOC(=O)C(=O)Nc1ccccc(-c2ccccc2)c1=O
inhibition in vivo at 30 mg/kg [1]: 72%
inhibition in vivo at 10 mg/kg [9]: 57%
inhibition in vivo at 100 mg/kg [2]: 0%

Activity [26]: 84%
Compound: CNC[C@H](O)c1ccc(O)c(O)c1

Compound: Cn1c(=O)c2[nH]cnc2n(C)c1=O
Activity [28]: 5%

Activity [26]: 2%
Compound: O=C(O)C(=O)Nc1cccccc1=O
